Calls of active or inactive are those of the source. The rule behind the calls is not given here.
Legend:
A549 [1] = assay: Induction of cell cycle arrest in human A549 cells assessed as accumulation of cells at G2/M phase incubated for 24 hrs by PI staining based flow cytometry analysis; assay type: functional; settings: for IC50: A549, 24 h
Method in brief: (§1)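 A549 cells were grown 48 h, then given compound or DMSO for 24 h, with nocodazole as control. Cells were fixed in 70% ice-cold ethanol overnight and stained with 30 μg/mL propidium iodide. DNA content was read by flow cytometry, with linear gates for G0/G1, S and G2/M. Mean ± s.d. of 2–3 independent experiments; G2/M versus DMSO tested by Dunnett's test.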

HeLa [2] = assay: Induction of mitotic arrest in human HeLa cells assessed as increase in mitotic index at > 200 uM measured for 12 hrs by phase contrast microscopic analysis; assay type: functional, cell-based
Tubulin (Homo sapiens) [3] = molecular target: T1, Tubulin (Homo sapiens) (UniProt P68371+Q9H4B7+P0DPH7+P68366+Q13509+Q71U36+P04350+Q3ZCM7+P07437+P68363+Q9BQE3+Q6PEY2+Q13885+Q9BVA1+Q9BUF5); assay: Destabilization of microtubule network (unknown origin) assessed as decrease in catastrophes frequency measured for 30 min by differential interference contrast microscopic analysis
A549 [4] = assay: Induction of mitotic arrest in human A549 cells assessed as increase in mitotic index at > 200 uM measured for 12 hrs by phase contrast microscopic analysis; assay type: functional, cell-based
A549 [5] = assay: Cytotoxicity against human A549 cells assessed as reduction in cell proliferation incubated for 72 hrs by MTT assay; assay type: toxicity, cell-based; settings: a549, 72 h
Method in brief: (§2)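 Cells were seeded at 2500 per well in DMEM/F12 and left 24 h at 37 °C in 5% CO2 before treatment. Compounds came from DMSO stocks and were given at final 100–0.045 μM, eight dilutions, in triplicate, for 72 h. MTT (up to 0.5 mg/mL) was then added for 1.5 h and formazan dissolved in DMSO was read at 565 nm. Signal was normalized to untreated cells and IC50 calculated.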

A549 [6] = assay: Induction of cell cycle arrest in human A549 cells assessed as accumulation of cells at G2/M phase at 66 uM incubated for 24 hrs by PI staining based flow cytometric analysis; assay type: functional; method in brief: as §1
MCF7 [7] = assay: Induction of mitotic arrest in human MCF7 cells assessed as increase in mitotic index at > 50 uM measured for 12 hrs by phase contrast microscopic analysis; assay type: functional, cell-based
HeLa [8] = assay: Induction of mitotic arrest in human HeLa cells assessed as increase in mitotic index at > 50 uM measured for 12 hrs by phase contrast microscopic analysis; assay type: functional, cell-based
MCF7 [9] = assay: Induction of mitotic arrest in human MCF7 cells assessed as increase in mitotic index at > 200 uM measured for 12 hrs by phase contrast microscopic analysis; assay type: functional, cell-based
Tubulin (Homo sapiens) [10] = molecular target: T1, Tubulin (Homo sapiens); assay: Destabilization of microtubule network (unknown origin) assessed as reduction in microtubule growth rate measured for 30 min by differential interference contrast microscopic analysis
A549 [11] = assay: Induction of cell cycle arrest in human A549 cells assessed as accumulation of cells at G2/M phase at > 22 uM incubated for 24 hrs by PI staining based flow cytometric analysis; assay type: functional; method in brief: as §1
A549 [12] = assay: Induction of mitotic arrest in human A549 cells assessed as increase in mitotic index at > 50 uM measured for 12 hrs by phase contrast microscopic analysis; assay type: functional, cell-based
A549 [13] = assay: Induction of cell cycle arrest in human A549 cells assessed as accumulation of cells at S phase incubated for 24 hrs by PI staining based flow cytometry analysis; assay type: functional; settings: dose <= 64.0 µM; method in brief: as §1
A549 [14] = assay: Induction of cell cycle arrest in human A549 cells assessed as accumulation of cells at G0/G1 phase incubated for 24 hrs by PI staining based flow cytometry analysis; assay type: functional; settings: dose <= 64.0 µM; method in brief: as §1
Tubulin (Bos taurus) [15] = assay: Destabilization of microtubule network of purified bovine brain tubulin in vitro assessed as decrease in microtubule growth rate at 25 uM measured for 30 min by differential interference contrast microscopic analysis relative to control; set-up: scale not given: the % may be the effect or the level left
Tubulin (Bos taurus) [16] = assay: Destabilization of microtubule network of purified bovine brain tubulin in vitro assessed as decrease in catastrophes frequency at 25 uM measured for 30 min by differential interference contrast microscopic analysis
Tubulin (Bos taurus) [17] = assay: Displacement of CPZ from tubulin (bovine brain) assessed as decrease in fluorescence intensity incubated for 1 hr by fluorescence based analysis; settings: dose 100.0 µM
[18] = Cytotoxicity against HEK293T cells assessed as reduction in cell proliferation incubated for 72 hrs by MTT assay; assay type: toxicity, cell-based, HEK293; settings: human; method in brief: as §2
A549 [19] = assay: Induction of cell cycle arrest in human A549 cells assessed as accumulation of cells at G2/M phase at 200 uM incubated for 24 hrs by PI staining based flow cytometric analysis; assay type: functional; method in brief: as §1
A549 [20] = assay: Induction of cell cycle arrest in human A549 cells assessed as accumulation of cells at G2/M phase at 116 uM incubated for 24 hrs by PI staining based flow cytometric analysis; assay type: functional; method in brief: as §1
Tubulin (Homo sapiens) [21] = molecular target: T1, Tubulin (Homo sapiens); assay: Destabilization of microtubule network (unknown origin) assessed as effect on microtubule growth rate measured for 30 min by differential interference contrast microscopic analysis
A549 [22] = assay: Induction of cell cycle arrest in human A549 cells assessed as accumulation of cells at G2/M phase up to 200 uM incubated for 24 hrs by PI staining based flow cytometric analysis; assay type: functional; method in brief: as §1

O=C1CC[C@@H]2C[C@H](c3ccccc3)c3ccccc3N12 (racemic)
IC50 (A549 [1]): 22 µM | Activity (HeLa [2]): Active | Activity (Tubulin (Homo sapiens) [3]): Active | Activity (A549 [4]): Active | Activity (A549 [5]): Toxic | Activity (A549 [6]): Active | Activity (MCF7 [7]): Active | Activity (HeLa [8]): Active | Activity (MCF7 [9]): Active | Activity (Tubulin (Homo sapiens) [10]): Active | Activity (A549 [11]): Active | Activity (A549 [12]): Active

O=C1CC[C@@H]2C[C@H](c3cccc(O)c3)c3ccccc3N12 (racemic)
Activity (A549 [13]): Dose-dependent-effect | IC50 (A549 [1]): 5.9 µM | Activity (A549 [1]; dose <= 64.0 µM): Dose-dependent-effect | Activity (A549 [14]): Dose-dependent-effect | Activity (Tubulin (Bos taurus) [15]): > 50% | Activity (Tubulin (Bos taurus) [16]): Active | Activity (Tubulin (Bos taurus) [17]): Active | IC50 at 72 h [18]: 4.1 µM

O=C1CCC(/C=C/c2ccccc2)N1c1ccccc1 (racemic)
IC50 (A549 [1]): 82 µM | Activity (HeLa [2]): Active | Activity (Tubulin (Homo sapiens) [3]): Active | Activity (A549 [4]): Active | Activity (A549 [5]): Toxic | Activity (A549 [19]): Active | Activity (MCF7 [9]): Active | Activity (Tubulin (Homo sapiens) [10]): Active | Activity (A549 [20]): Active

CC(C)(C)c1ccc(N2C(=O)CCC2/C=C/c2ccccc2)cc1 (racemic)
Activity (Tubulin (Homo sapiens) [21]): No effect

COc1cc(N2C(=O)CCC2c2ccc(Br)cc2)cc(OC)c1OC (racemic)
Activity (Tubulin (Homo sapiens) [3]): inactive | Activity (Tubulin (Homo sapiens) [21]): No effect

COc1ccc(C2CCC(=O)N2c2cc(OC)c(OC)c(OC)c2)cc1OC (racemic)
Activity (Tubulin (Homo sapiens) [3]): inactive | Activity (Tubulin (Homo sapiens) [21]): No effect

COc1ccc(C2CCC(=O)N2c2cccc3[nH]ccc23)cc1OC (racemic)
Activity (Tubulin (Homo sapiens) [21]): No effect

COc1ccc(N2C(=O)CCC2/C=C/c2ccc(C)cc2)cc1OC (racemic)
Activity (A549 [22]): inactive | Activity (Tubulin (Homo sapiens) [21]): Active

COc1ccc(N2C(=O)CCC2c2ccc(OC)c(OC)c2)cc1 (racemic)
Activity (Tubulin (Homo sapiens) [21]): Active

Cc1ccc(/C=C/C2CCC(=O)N2c2ccccc2)cc1 (racemic)
Activity (A549 [22]): inactive | Activity (Tubulin (Homo sapiens) [21]): Active

Cc1ccc([C@H]2C[C@H]3CCC(=O)N3c3ccccc32)cc1 (racemic)
Activity (A549 [6]): inactive | Activity (Tubulin (Homo sapiens) [21]): Active

Cc1ccccc1C1CCC(=O)N1c1ccc([N+](=O)[O-])cc1 (racemic)
Activity (Tubulin (Homo sapiens) [21]): No effect

O=C1CCC(c2c3ccccc3cc3ccccc23)N1c1ccc(C(F)(F)F)cc1 (racemic)
Activity (Tubulin (Homo sapiens) [21]): No effect
